Experimental data as given in ChEMBL document CHEMBL3751694, “1-Piperazinylphthalazines as potential VEGFR-2 inhibitors and anticancer agents: Synthesis and in vitro biological evaluation” (Eur J Med Chem, 2016).

Legend:
Assay type in all cases: functional
[1] = Growth inhibition of human BT549 cells at 10 uM after 48 hrs by SRB method; details: BT-549, 48 h, read-out: GI
How it was run: (§1)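 NCI 56-line primary screen at a single 10^-5 M concentration. Cells grown in RPMI 1640 with 5% FBS and 2 mM L-glutamine, plated at 5000–40,000 cells/well, then preincubated for 24 h. Exposure was 48 h at 37 °C and 5% CO2. Adherent cells were fixed with cold TCA at 10% final, suspension cells at 16%. Staining used 0.4% SRB, read at 515 nm. Results are % growth inhibition relative to control.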

[2] = Growth inhibition of human PC3 cells at 10 uM after 48 hrs by SRB method; details: PC-3, 48 h, read-out: GI; how it was run: as §1
[3] = Growth inhibition of human UO31 cells at 10 uM after 48 hrs by SRB method; details: UO-31, 48 h, read-out: GI
How it was run: (§2)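 NCI 56-line screen, single-dose primary assay at 10^-5 M. Cells grown in RPMI 1640 with 5% FBS and 2 mM L-glutamine, plated at 5000–40,000 cells/well and held 24 h at 37 °C, 5% CO2 before drug addition. Compound was given from DMSO stock, exposure 48 h, then TCA fixation and SRB staining with absorbance at 515 nm. % growth is taken relative to time-zero and untreated controls.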

[4] = Growth inhibition of human TK10 cells at 10 uM after 48 hrs by SRB method; details: TK-10, 48 h, read-out: GI; how it was run: as §2
[5] = Growth inhibition of human Caki1 cells at 10 uM after 48 hrs by SRB method; details: CAKI-1, 48 h, read-out: GI; how it was run: as §1
A498 = experiment: Growth inhibition of human A498 cells at 10 uM after 48 hrs by SRB method; details: A498, 48 h, read-out: GI; how it was run: as §1
786-0 = experiment: Growth inhibition of human 786-0 cells at 10 uM after 48 hrs by SRB method; details: 786-0, 48 h, read-out: GI; how it was run: as §1
[6] = Growth inhibition of human OVCAR8 cells at 10 uM after 48 hrs by SRB method; details: OVCAR-8, 48 h, read-out: GI; how it was run: as §1
[7] = Growth inhibition of human UACC62 cells at 10 uM after 48 hrs by SRB method; details: UACC-62, 48 h, read-out: GI; how it was run: as §2
SK-MEL-5 = experiment: Growth inhibition of human SK-MEL-5 cells at 10 uM after 48 hrs by SRB method; details: SK-MEL-5, 48 h, read-out: GI; how it was run: as §1
M14 = experiment: Growth inhibition of human M14 cells at 10 uM after 48 hrs by SRB method; details: M14, 48 h, read-out: GI; how it was run: as §1
[8] = Growth inhibition of human SF268 cells at 10 uM after 48 hrs by SRB method; details: SF-268, 48 h, read-out: GI; how it was run: as §1
KM12 = experiment: Growth inhibition of human KM12 cells at 10 uM after 48 hrs by SRB method; details: KM12, 48 h, read-out: GI; how it was run: as §1
HT-29 = experiment: Growth inhibition of human HT-29 cells at 10 uM after 48 hrs by SRB method; details: HT-29, 48 h, read-out: GI; how it was run: as §1
[9] = Growth inhibition of human HCT15 cells at 10 uM after 48 hrs by SRB method; details: HCT-15, 48 h, read-out: GI; how it was run: as §1
[10] = Growth inhibition of human COLO205 cells at 10 uM after 48 hrs by SRB method; details: COLO 205, 48 h, read-out: GI; how it was run: as §1
NCI-H522 = experiment: Growth inhibition of human NCI-H522 cells at 10 uM after 48 hrs by SRB method; details: NCI-H522, 48 h, read-out: GI; how it was run: as §1
[11] = Growth inhibition of human HOP92 cells at 10 uM after 48 hrs by SRB method; details: HOP-92, 48 h, read-out: GI; how it was run: as §1
A549 = experiment: Growth inhibition of human A549 cells at 10 uM after 48 hrs by SRB method; details: A549, 48 h, read-out: GI; how it was run: as §1
SR = experiment: Growth inhibition of human SR cells at 10 uM after 48 hrs by SRB method; details: read-out: GI; how it was run: as §1
[12] = Growth inhibition of human […] cells at 10 uM after 48 hrs by SRB method; details: read-out: GI; how it was run: as §1
[13] = Growth inhibition of human MOLT4 cells at 10 uM after 48 hrs by SRB method; details: MOLT-4, 48 h, read-out: GI; how it was run: as §1
K562 = experiment: Growth inhibition of human K562 cells at 10 uM after 48 hrs by SRB method; details: K562, 48 h, read-out: GI; how it was run: as §1
[14] = Growth inhibition of human HL-60(TB) cells at 10 uM after 48 hrs by SRB method; details: HL-60, 48 h, read-out: GI
How it was run: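 NCI single-dose primary screen at 10^-5 M, 48 h exposure. Cells grown in RPMI 1640 with 5% FBS and 2 mM L-glutamine. Suspension cells fixed in situ with TCA (final 16%), stained with SRB, absorbance read at 515 nm. Percent growth inhibition calculated against time-zero and untreated control plates.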

CCRF-CEM = experiment: Growth inhibition of human CCRF-CEM cells at 10 uM after 48 hrs by SRB method; details: read-out: GI; how it was run: as §1
T47D = experiment: Growth inhibition of human T47D cells at 10 uM after 48 hrs by SRB method; details: read-out: GI; how it was run: as §2
MDA-MB-468 = experiment: Growth inhibition of human MDA-MB-468 cells at 10 uM after 48 hrs by SRB method; details: MDA-MB-468, 48 h, read-out: GI; how it was run: as §1
MDA-MB-231 = experiment: Growth inhibition of human MDA-MB-231 cells at 10 uM after 48 hrs by SRB method; details: MDA-MB-231, 48 h, read-out: GI; how it was run: as §1
MCF7 = experiment: Growth inhibition of human MCF7 cells at 10 uM after 48 hrs by SRB method; details: MCF7, 48 h, read-out: GI; how it was run: as §1
SN12C = experiment: Growth inhibition of human SN12C cells at 10 uM after 48 hrs by SRB method; details: read-out: GI; how it was run: as §1
ACHN = experiment: Growth inhibition of human ACHN cells at 10 uM after 48 hrs by SRB method; details: read-out: GI; how it was run: as §1
NCI/ADR-RES = experiment: Growth inhibition of human NCI/ADR-RES cells at 10 uM after 48 hrs by SRB method; details: read-out: GI; how it was run: as §1
[15] = Growth inhibition of human UACC257 cells at 10 uM after 48 hrs by SRB method; details: UACC-257, 48 h, read-out: GI; how it was run: as §2
SK-MEL-2 = experiment: Growth inhibition of human SK-MEL-2 cells at 10 uM after 48 hrs by SRB method; details: SK-MEL-2, 48 h, read-out: GI; how it was run: as §1
[16] = Growth inhibition of human HCT116 cells at 10 uM after 48 hrs by SRB method; details: HCT-116, 48 h, read-out: GI; how it was run: as §1
NCI-H460 = experiment: Growth inhibition of human NCI-H460 cells at 10 uM after 48 hrs by SRB method; details: NCI-H460, 48 h, read-out: GI; how it was run: as §1
NCI-H226 = experiment: Growth inhibition of human NCI-H226 cells at 10 uM after 48 hrs by SRB method; details: NCI-H226, 48 h, read-out: GI; how it was run: as §1
[17] = Growth inhibition of human OVCAR4 cells at 10 uM after 48 hrs by SRB method; details: OVCAR-4, 48 h, read-out: GI; how it was run: as §1
[18] = Growth inhibition of human OVCAR3 cells at 10 uM after 48 hrs by SRB method; details: OVCAR-3, 48 h, read-out: GI; how it was run: as §1
MDA-MB-435 = experiment: Growth inhibition of human MDA-MB-435 cells at 10 uM after 48 hrs by SRB method; details: MDA-MB-435, 48 h, read-out: GI; how it was run: as §1
[19] = Growth inhibition of human SF295 cells at 10 uM after 48 hrs by SRB method; details: SF-295, 48 h, read-out: GI; how it was run: as §1

Row | Structure (SMILES) | inhibition of growth at 10 µM [2] | inhibition of growth at 10 µM [3] | inhibition of growth at 10 µM [4] | inhibition of growth at 10 µM (A498) | inhibition of growth at 10 µM [6] | inhibition of growth at 10 µM [7] | inhibition of growth at 10 µM (SK-MEL-5) | inhibition of growth at 10 µM (HT-29) | inhibition of growth at 10 µM [10] | inhibition of growth at 10 µM (NCI-H522) | inhibition of growth at 10 µM [11] | inhibition of growth at 10 µM (A549) | inhibition of growth at 10 µM (SR) | inhibition of growth at 10 µM [12] | inhibition of growth at 10 µM [13] | inhibition of growth at 10 µM (K562) | inhibition of growth at 10 µM [14] | inhibition of growth at 10 µM (CCRF-CEM) | inhibition of growth at 10 µM (T47D) | inhibition of growth at 10 µM (MDA-MB-468) | further results
1 | CCOC(=O)c1sc(NC(=O)CN2CCN(c3nnc(-c4ccccc4)c4ccccc34)CC2)nc1C | 57% | 46% | 36% | 37% | 33% | 34% | 33% | 50% | 34% | 64% | 38% | 33% | 64% | 53% | 59% | 34% | 43% | 34% | 68% | 49% | inhibition of growth at 10 µM [1]: 33%; inhibition of growth at 10 µM [5]: 35%; inhibition of growth at 10 µM (786-0): 31%; inhibition of growth at 10 µM (M14): 32%; inhibition of growth at 10 µM [8]: 32%; inhibition of growth at 10 µM (KM12): 30%; inhibition of growth at 10 µM [9]: 44%; inhibition of growth at 10 µM (MDA-MB-231): 49%
2 | O=C(CN1CCN(c2nnc(-c3ccccc3)c3ccccc23)CC1)Nc1nc(-c2ccccc2)cs1 | 62% | 90% | 30% | 54% | 44% | 44% | 77% | 34% | 54% | 58% | 47% | 48% | 57% | 56% | 70% | 50% | 50% | 53% | 85% | 59% | inhibition of growth at 10 µM [1]: 40%; inhibition of growth at 10 µM (MCF7): 53%; inhibition of growth at 10 µM (SN12C): 32%; inhibition of growth at 10 µM (ACHN): 31%; inhibition of growth at 10 µM (NCI/ADR-RES): 45%; inhibition of growth at 10 µM [15]: 48%; inhibition of growth at 10 µM (SK-MEL-2): 40%; inhibition of growth at 10 µM (M14): 44%; inhibition of growth at 10 µM [9]: 51%; inhibition of growth at 10 µM [16]: 38%; inhibition of growth at 10 µM (NCI-H460): 45%; inhibition of growth at 10 µM (NCI-H226): 38%; inhibition of growth at 10 µM (MDA-MB-231): 38%
3 | O=C(CN1CCN(c2nnc(-c3ccccc3)c3ccccc23)CC1)Nc1nc(-c2ccc(Cl)cc2)cs1 | 56% | 50% | 41% | 52% | 37% | 36% | 56% | 32% | 32% | 47% | 31% | 45% | 53% | 58% | 64% | 60% | 45% | 38% | 65% | 66% | inhibition of growth at 10 µM (MCF7): 44%; inhibition of growth at 10 µM (SN12C): 30%; inhibition of growth at 10 µM [5]: 41%; inhibition of growth at 10 µM (786-0): 30%; inhibition of growth at 10 µM (NCI/ADR-RES): 39%; inhibition of growth at 10 µM [17]: 30%; inhibition of growth at 10 µM [18]: 31%; inhibition of growth at 10 µM [15]: 45%; inhibition of growth at 10 µM (SK-MEL-2): 31%; inhibition of growth at 10 µM (MDA-MB-435): 31%; inhibition of growth at 10 µM [19]: 38%; inhibition of growth at 10 µM [8]: 32%; inhibition of growth at 10 µM [16]: 38%; inhibition of growth at 10 µM (NCI-H226): 31%
